Source: PubChem BioAssay (several laboratories)
The full list was thinned out, with hits kept by preference.
XBP1 UPR activ = activators of adaptive XBP1 UPR arm, primary screen, cell-based, CHO-XBP1 luciferase reporter, luminescence, uHTS | IRE1-XBP1 UPR activation; percent of tunicamycin response, DMSO as zero | activation, % at 20 µM | 330,000 compounds, 0.33% hits | AID 463104, 2010;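 active = versus positive control, 20 µM dose yields 30% or more activation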;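 also: 100% = tunicamycin at 10 µg/mL and 0% = DMSO only wells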
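assay system = CHO-XBP1 luciferase reporter cells | amount = 1000 cells/well | buffer or medium = F12 plus 10% FBS | compound dosing = single point, 20 µM final compound, 1% DMSO | incubation = 16-18 h cell attachment at 37 °C, then 6 h compound exposure | detection = Steady-Glo luminescence read | controls = tunicamycin 10 µg/mL and vehicle-only wells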
UPR CHOP act = activators of apoptotic CHOP UPR arm, primary screen, cell-based, CHO-CHOP luciferase reporter, luminescence, uHTS; 330,000 compounds, 0.34% hits; activation, % at 10 µM; UPR activation; percent of tunicamycin response over DMSO baseline;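 active = at 10 µM dose, activation of 40% or more, normalized to positive control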;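 also: 100% = tunicamycin at 10 µg/mL and 0% = DMSO alone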
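Test system: CHO-CHOP cells, stable luciferase reporter of PERK-eIF2a-CHOP signalling | Quantity: 500 CHO-CHOP cells per well | Buffer or medium: F12 plus 10% serum | Compound dosing: 10 µM single point, 0.5% DMSO | Schedule: 6 h compound treatment, 37 °C | Signal: Luciferase luminescence | Control set: Tunicamycin high control, DMSO low control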
TLR9-MyD88 inh = inhibitors of TLR9-MyD88 association in cells, primary screen, cell-based, CHO, BLA complementation, fluorescence; CCF4 FRET ratio; Toll-like receptor 9 (Homo sapiens) + Myeloid differentiation primary response protein …; inhibition, % at 4.98 µM; 340,000 compounds, 0.21% hits; AID 504734, 2011;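 active = inhibition above the mean over all tested compounds plus 3 SD, cut at about 21% in these data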;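 also: 0% = DMSO only wells and 100% = clavulanate BLA inhibitor control wells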
Target sequence (Q99836 whole entry, looked up): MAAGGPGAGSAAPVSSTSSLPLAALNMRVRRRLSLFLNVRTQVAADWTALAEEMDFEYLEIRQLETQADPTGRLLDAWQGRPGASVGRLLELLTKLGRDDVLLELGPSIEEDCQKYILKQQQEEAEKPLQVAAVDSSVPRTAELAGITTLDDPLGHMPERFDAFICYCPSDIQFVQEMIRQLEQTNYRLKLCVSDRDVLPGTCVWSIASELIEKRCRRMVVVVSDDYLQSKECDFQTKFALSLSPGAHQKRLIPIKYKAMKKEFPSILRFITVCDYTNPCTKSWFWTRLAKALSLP
Target sequence (Q9NR96 whole entry, looked up): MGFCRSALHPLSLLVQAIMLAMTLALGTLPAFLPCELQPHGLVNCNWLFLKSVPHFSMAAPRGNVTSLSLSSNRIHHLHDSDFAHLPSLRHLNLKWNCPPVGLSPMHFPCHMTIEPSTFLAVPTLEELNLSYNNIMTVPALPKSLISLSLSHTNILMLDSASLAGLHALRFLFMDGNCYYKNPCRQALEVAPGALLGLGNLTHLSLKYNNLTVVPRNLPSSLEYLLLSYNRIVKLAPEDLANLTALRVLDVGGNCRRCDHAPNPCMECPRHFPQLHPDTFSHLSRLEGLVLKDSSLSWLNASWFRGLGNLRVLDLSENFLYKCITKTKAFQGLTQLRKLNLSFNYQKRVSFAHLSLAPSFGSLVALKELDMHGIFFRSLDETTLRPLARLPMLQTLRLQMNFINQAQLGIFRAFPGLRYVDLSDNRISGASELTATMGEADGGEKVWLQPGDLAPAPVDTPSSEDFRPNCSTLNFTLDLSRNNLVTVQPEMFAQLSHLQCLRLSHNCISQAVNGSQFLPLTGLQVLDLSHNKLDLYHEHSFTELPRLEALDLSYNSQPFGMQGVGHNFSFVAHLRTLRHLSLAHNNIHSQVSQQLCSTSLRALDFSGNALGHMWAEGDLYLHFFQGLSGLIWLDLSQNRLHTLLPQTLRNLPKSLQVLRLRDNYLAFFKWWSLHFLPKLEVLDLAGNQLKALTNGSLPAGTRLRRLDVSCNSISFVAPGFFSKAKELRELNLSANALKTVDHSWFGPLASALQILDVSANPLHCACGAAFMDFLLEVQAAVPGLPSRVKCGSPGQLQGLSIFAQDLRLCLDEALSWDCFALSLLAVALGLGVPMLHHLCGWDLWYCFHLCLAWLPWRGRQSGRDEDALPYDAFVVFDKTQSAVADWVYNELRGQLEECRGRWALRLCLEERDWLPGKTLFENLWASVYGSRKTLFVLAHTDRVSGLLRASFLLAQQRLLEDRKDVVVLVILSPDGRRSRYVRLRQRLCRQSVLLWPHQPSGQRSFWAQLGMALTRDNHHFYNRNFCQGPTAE
CHOP inhibitor = inhibitors of CHOP promoter induction, primary screen, cell-based, unfolded protein response, luciferase reporter; 220,000 compounds, 3.8% hits; CHO-K1 CHOP-promoter luciferase, tunicamycin-induced, 15-18 h; inhibition, % at 10 µM; AID 2732, 2010;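 active = compounds that reduced the stress-induced luciferase reporter signal by more than about 70% of percent inhibition, limit read from the data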;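 also: 0% = tunicamycin plus vehicle and 100% = wells without tunicamycin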
NOD2 RIPK2 PPI = NOD2-RIPK2 binding disruptors in cells, primary screen, fluorescence, CHO cells, BLA complementation; CCF4 ratio; inhibition, % at 4.98 µM; 360,000 compounds, 0.38% hits; AID 624267, 2012; in the data active = inhibition above about 21%;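 also: 0% = vehicle only and 100% = reference blocker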
TLR4-MyD88 BLA = inhibitors of TLR4-MyD88 association in cells, primary screen, cell-based, HeLa CL3-4, BLA complementation, FRET ratio | inhibition, % at 8.4 µM | 200,000 compounds, 0.18% hits | AID 861, 2007 | HeLa CL3-4 TLR4/MyD88 BLA complementation; in the data active = inhibition above about 25%;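 also: 0% = vehicle and 100% = reference inhibitor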
An asterisk follows results filed as active; / = not tested or not shown.

SMILES | XBP1 UPR activ | UPR CHOP act | TLR9-MyD88 inh | CHOP inhibitor | NOD2 RIPK2 PPI | TLR4-MyD88 BLA
CCOP1(=S)Oc2cc3c(cc2C(C(=O)OC)(C(F)(F)F)O1)OCO3 (centres undefined) | -2.1 | 0.3 | -9.3 | 82.4* | -6.0 | 19.6
COc1cccc(CN2CCN(c3ccc(F)cc3)CC2)c1OC | / | / | -16.8 | / | -7.2 | /
CC(C)Oc1cc(-n2c(=S)[nH]c3ccccc3c2=O)c(Cl)cc1Cl | 1.7 | 1.0 | 1.4 | 82.6* | 4.8 | 0.3
CCOC(=O)[C@]12Cc3cc(Cl)ccc3[C@H]1N(CC(=O)OC)C(=O)c1ccccc12 | / | / | / | / | 18.6 | /
CSc1ncc(/C=C2/C(=O)NC(=O)N(c3ccc(C)cc3)C2=O)cn1 | -2.8 | -1.5 | -6.7 | -4.1 | 1.9 | 11.1
Cc1cccc(C)c1-n1nnnc1C(C1CC1)N1CCC2(CC1)C(=O)NCN2c1ccccc1 (centres undefined) | / | / | / | / | 8.0 | /
CCOc1ccc([N+](=O)[O-])cc1CNCCc1ccccc1 | -0.3 | -0.7 | 3.0 | -6.8 | 2.9 | 0.0
C1=C(c2c[nH]c3ccccc23)CCNC1 | 2.0 | 1.1 | / | 76.5* | / | 10.4
COc1cccc(NP(=O)(Oc2ccccc2Cl)Oc2ccccc2Cl)c1 | -2.0 | 0.3 | 2.5 | 91.0* | -2.8 | 9.9
CC1(C)CN=C(Nc2ccc(F)c(F)c2)S1 | 0.1 | 1.9 | 1.7 | 81.9* | -4.7 | -16.7
Brc1ccc(CN2CCNCC2)s1 | -2.9 | -3.0 | 2.7 | 70.8* | -3.2 | 1.7
Cc1ccccc1N1C(=O)NC(=O)/C(=C\c2cc(Br)c(N3CCOCC3)o2)C1=O | 3.3 | 17.8 | 1.4 | 72.3* | -13.2 | -2.4
Cc1ccc(CN2C(=O)NC(=O)C3(Cc4c(nc5ccccn5c4=O)N4CCCCCC43)C2=O)cc1 (centres undefined) | 2.4 | 8.2 | -0.8 | 86.3* | -7.7 | -0.2
CCOC(=O)Cc1csc(NC(=O)c2c(O)c3ccccc3n(CCC(C)C)c2=O)n1 | -1.7 | 12.0 | -5.9 | 89.4* | 1.3 | 2.8
CCOC(=O)[C@]12Cc3cc(OC)ccc3[C@H]1N(C)C(=O)c1ccccc12 | / | / | / | / | -14.4 | /
O=c1[nH]cnc2nc(-c3ccc(N(CCCl)CCCl)cc3)[nH]c12 | / | / | 1.5 | / | -13.2 | /
CCCCn1c(NC(=O)c2ccc(Br)o2)c(C(=O)OCC)c2nc3ccccc3nc21 | 61.6* | 6.9 | 8.5 | 24.4 | 14.4 | -2.4
Cc1ccc(-c2cc(-c3ccccc3)cc(-c3ccccc3)[n+]2-c2ccccc2)cc1 | -3.9 | 29.3 | -0.6 | / | 12.6 | /
c1ccc2sc(C3(N4CCCCC4)CCCCC3)cc2c1 | / | / | / | -1.6 | / | /
CCCC(C)C1C(C#N)=C(N)Oc2c1c(=O)oc1ccccc21 (centres undefined) | -2.3 | 1.7 | -11.8 | 76.4* | -0.3 | 3.0
CCCCCn1c(=O)c(C(=O)Nc2cccc(C)n2)c(O)c2ccccc21 | 0.7 | 8.6 | 5.5 | / | -8.9 | /
Cc1ccc(N=C(N(C)C)P(=O)(N(C)C)N(C)C)cc1 | 1.1 | -2.2 | -4.5 | -18.6 | -0.9 | -2.9
CCNC(=O)[C@H]1O[C@@H](n2cnc3c(N)ncnc32)C(O)[C@H]1O (some centres undefined) | / | / | / | -16.9 | / | /
C=Cn1ccnc1P(=S)(c1ccc(Cl)cc1)c1nccn1C=C | -2.9 | -1.0 | -0.6 | -6.5 | -4.2 | -18.2
CCn1cc(C(=O)c2cccs2)c2ccccc21 | 7.5 | -1.3 | -1.1 | 77.2* | -2.2 | -6.7
SMILES | XBP1 UPR activ | UPR CHOP act | TLR9-MyD88 inh | CHOP inhibitor | NOD2 RIPK2 PPI | TLR4-MyD88 BLA
COc1ccc(CN2CCN(c3ccccc3)CC2)c(C)c1C | 1.8 | 0.9 | -11.3 | 80.2* | 8.5 | 4.1
CCOC(=O)[C@]12Cc3ccccc3[C@H]1N(CCC(=O)OC)C(=O)c1cc(OC)ccc12 | / | / | / | / | 3.7 | /
C=CCc1cc(C=C2C(=O)NC(=O)NC2=O)cc(OC)c1OCc1ccc(C(=O)O)cc1 | -6.4 | -0.3 | 8.1 | 0.9 | 4.7 | 7.2
Cc1ccc(N2C(=O)NC(=O)C3(Cc4ccccc4N4CCN(c5ccccc5)CC43)C2=O)cc1 (centres undefined) | 3.6 | -0.2 | 5.5 | 70.5* | -0.7 | 0.3
CC1(C)C2SCC(=O)N2CCN1CC(=O)NN (centres undefined) | 1.2 | 0.4 | 7.4 | 84.0* | 6.8 | /
CCCCCc1nc2ccccc2c(=O)n1-c1ccccc1[N+](=O)[O-] | -2.7 | 2.3 | 6.4 | -4.1 | -10.5 | -15.3
CC(=O)CCC(C)=O | -0.8 | -0.9 | -1.0 | / | 7.7 | /
N[C@@H](Cn1ccc(=O)[nH]c1=O)C(=O)O | / | / | / | -12.3 | / | /
CN1CCC23CCCC[C@H]2C1Cc1ccc(O)cc13 (some centres undefined) | / | / | / | 15.9 | / | /
CC(C)C[C@H](NP(=O)(O)O[C@@H]1O[C@@H](C)[C@H](O)[C@@H](O)[C@H]1O)C(=O)N[C@@H](Cc1c[nH]c2ccccc12)C(=O)O | -6.1 | -0.4 | 2.1 | / | 9.1 | /
CCCCCCn1c(=O)c(C(=O)Nc2c(C)n(C)n(-c3ccccc3)c2=O)c(O)c2ccccc21 | 4.3 | 1.1 | -4.5 | 89.7* | -11.8 | /
CCOC(=O)C1CCN(Cc2ccc(Cl)nc2)CC1 | -4.2 | -0.3 | -1.1 | / | -16.2 | /
CCCCCCn1c(=O)c(C(=O)Nc2nc(CC(=O)OCC)cs2)c(O)c2ccccc21 | -2.0 | 17.9 | -0.1 | 84.5* | -8.2 | /
CN1C[C@@H](CS(=O)(=O)N(C)C)C[C@@H]2c3cccc4c3c(cn4C)C[C@H]21 | / | / | / | -4.5 | / | /
Cc1cc(/C=C2\C(=O)NC(=O)N(c3ccc(Cl)cc3)C2=O)c(C)n1C | 0.7 | -0.9 | -1.9 | 79.5* | -6.7 | -3.4
CCOC(=O)[C@]12Cc3cc(C)ccc3[C@H]1N(C)C(=O)c1ccccc12 | / | / | / | / | -14.4 | /
Cc1cc(O)c(CN2CCN(c3ccccc3)CC2)cc1C | -4.3 | 0.1 | -5.3 | 82.1* | 6.4 | 4.0
CC(C)CCCn1c(O)c(/C=C2/C=CC=N2)c(=O)[nH]c1=O | 3.0 | 0.9 | -6.3 | 85.1* | 8.7 | 1.6
Cc1cccc(CN2CCN(c3ccc(Cl)cc3)CC2)c1 | 1.3 | 1.2 | -3.9 | 82.6* | -3.0 | -2.8
C=CCc1cc(C=C2C(=O)N(C)C(=O)N(C)C2=O)cc(OCC)c1OCc1ccccc1 | -2.9 | -0.5 | -0.2 | 88.5* | -3.6 | -15.8
Cc1cc2c(C(C)C)c(O)c(O)c(C=O)c2c(O)c1-c1c(C)cc2c(C(C)C)c(O)c(O)c(C=O)c2c1O | / | / | / | 109.4* | 2.1 | -14.9
COc1ccc(CNC(=O)C(NC(C)=O)C(C)C)cc1OC (centres undefined) | 0.5 | -1.0 | -11.6 | 3.4 | 1.7 | 4.3
